Experimental data from the EternaBench riboswitch data.

Tested on: MS2 coat protein
Test: apparent Kd, MS2 coat protein; higher = weaker binding; RNA-MaP array; FMN 200 µM where present
Procedure, shortened: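 Binding was read on Illumina sequencing-chip clusters where stalled E. coli RNA polymerase had transcribed each design. A titration of SNAP-549-labelled MS2 coat protein began at 0.7 or 1.5 nM and doubled to 3 µM, once without ligand and once with constant ligand, in 100 mM Tris-HCl pH 7.5, 80 mM KCl, 4 mM MgCl2, BSA, DTT, yeast tRNA and Tween-20. The apparent Kd is the median of filtered per-cluster binding-curve fits, based on green signal normalised to red-channel RNA signal and control-cluster median Fmax.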

[1] = designed as: OFF switch for flavin mononucleotide, no ligand
[2] = ligand present: flavin mononucleotide, designed as: OFF switch for flavin mononucleotide
[3] = designed as: ON switch for flavin mononucleotide, no ligand
[4] = ligand present: flavin mononucleotide, designed as: ON switch for flavin mononucleotide

Sequence | apparent Kd [1] [µM] | apparent Kd [2] [µM] | apparent Kd [3] [µM] | apparent Kd [4] [µM]
UCGUAUAAGGGCAUUACACAUGAGGAUCACCCAUGUACGUUAGAGGAUAUGCAUUCCAGUUGAACGUAGAAGGCUAGAGAAGGG | 0.132 | 0.129 |  | 
AUUACAAUUUUAUACAUGAGGAUCACCCAUGUUAUAAGUCAUGAGGAUAUGGUAUUGUAGUUAUUCCAGAAGGCAUUUAGCUAA |  |  | 0.00875 | 0.00764
AAAAGACAUGAGGAUCACCCAUGUAAAAACAUAGGAGGAUAUGUCAUGAAAAAAGACUUGACAGAAGGCCUUUGUC |  |  | 0.164 | 0.0654
UGAUAGGACAGAGGAUAUACGGAUAGGAUCUACUAUCCUCCUUAAAUAACAUGAGGAUCACCCAUGUAGAAGGCUGUCCUAUCU | 0.0173 | 0.039 |  | 
AGAAACUACGAGAAGGACAUAAAAGGUGCCGCAAACAUGAGGAUCACCCAUGUAGGAUAUCGUAGUUUCAGGAUCGUGAGAUCA | 0.0284 | 0.262 |  | 
AAAAAGCGAGGAUAUACAUGAGGAUCACCCAUGUGAAAGUCGAAAAAAAAGACAAAAAGUAGAAGGCGCAAAAA | 0.0232 | 0.0267 |  | 
AUACCUUAUGAGAAGGCGGUCAUGAAACAUGAUCGAGGAUAUCAUGUAAACAUGAGGAUCACCCAUGUAUGGGUAUUAUGGUAG |  |  | 0.0617 | 0.0123
AGCAUGCAGUAGGAUAUCGAUCCGCAAUAUGAACGAGAAGGACUGACAUGAGGAUCACCCAUGUGCGUCCUAGG | 0.0165 | 0.0197 |  | 
UGUCAUAUAUAGAAGGGUAGUAGGGAUUUACAUGAGGAUCACCCAUGUAUUAUAGGAUAUGUGUAUAGUUUUUAUUCAAGUAUA | 0.0287 | 0.0179 |  | 
GUGUACAGAGGAUAUAUAUGAGCAUGGAAACAUGCAUCUUCACAUGAGGAUCACCCAUGUAGAAGGCUGUACAC | 0.0157 | 0.0492 |  | 
UAUUUUAACUAAGGAUAUCUGUAUUAUGUUGAAACAUGAGGAUCACCCAUGUUCAUGAUAUUAUAGGAGAAGGUAGAUGAAUAA |  |  | 0.00675 | 0.00601
AUCAUUCGUGUAGGAUAUGCGUGGCGAAGCUAUGCAGAAGGACAUGAGGAUCACCCAUGUCUUUCUCGAGCUGUAGCUCGAGGA | 0.0213 | 0.0922 |  | 
GUGAGUGAUAGAGGAUAUAUAGAGAGAGAGAGAAUAGAAGGCUAAACAUACAUGAACAUGAGGAUCACCCAUGUCACCCAUGUU |  |  | 0.0376 | 0.0422
UGUCGGAGCAGAGGAUAUUACAUGAGGAUCACCCAUGUAUGAAUCAAUAGCUGGAAACAGCAAUGUAAGAAGGCUGCUCCGACA | 0.00786 | 0.0266 |  | 
ACUAGAUGAGGAUAUACACAUUUUAGUGUUCCUCUAGAUUAACAUGAGGAUCACCCAUGUAGAAGGCAUCAAUU | 0.0565 | 0.183 |  | 
GGACAUCCCACAGGAUAUGCUGGACUUUGUCCAGCAGAAGGGUGAACAUGAGGAUCACCCAUGUAUAGGAUGUCCAUAUUUAAU |  |  | 0.963 | 0.128
CGAUAUAUGAAGGGCGAACGCGCACAUGAGGAUCACCCAUGUAGAAGGCGAUCCGCAACGCGGAUCGAGGAUAUAUAGUAUACA | 0.037 | 0.0338 |  | 
UUGACGGCAGGAUAUACAUGAGGAUCACCCAUGUAAAUUUUUCGUUUAACUUGAAUGUGUAGAAGGGCCAAAUU | 0.019 | 0.02 |  | 
AGUGUCAUCGAGAAGGCCUCAACAUGAGGAUCACCCAUGUUGCAAAAUGGGAGGAUAUCGCAAAAACAGCUACGUUUCGUAGCA |  |  | 0.0454 | 0.00743

Sequence | apparent Kd [1] [µM] | apparent Kd [2] [µM] | apparent Kd [3] [µM] | apparent Kd [4] [µM]
AAGAAGUCAGGAUAUGCAUGGCGGGACUUGCGUCGUGGCGUGCAGAAGGGACAUGAGGAUCACCCAUGUGGAGC | 0.107 | 0.161 |  | 
AAAAUACAUGAGGAUCACCCAUGUUAGGAUAUCCAAGGUCUGACCCUCAGGGUCAGAAGGAGAAGGGAUGUGGU | 0.0567 | 0.0677 |  | 
CUGAGCUCAGGAUAUACAUGAGGAUCACCCAUGUGUUCCUGCGACGUUAGUUGCACAUGUAGAAGGGAGUUCGG | 0.272 | 0.0578 |  | 
GUGUACAGAGGAUAUACUUAUGGAGUCACGAAAGUGGCUUCACAUGAGGAUCACCCAUGUAGAAGGCUGUACAC | 0.0281 | 0.0311 |  | 
UGUCGGAGCAGAGGAUAUAACAUGAGGAUCACCCAUGUAAUAAGAUCAAGCUGGAAACAGCAAUGUUAGAAGGCUGCUCCGACA | 0.219 | 1.01 |  | 
AUGCAACAUGAGGAUCACCCAUGUGAGGAUAUCGUAUAAUACUGUUGAAAGAGUUAGACGAGAAGGCACACCGU | 0.0283 | 0.054 |  | 
AUAUUAAGUGUGAGGAUAUGCUGGUCCUUGGAUCAGCAGAAGGCACAUGAGGAUCACCCAUGUAAUAUAUUUAU | 0.0904 | 0.349 |  | 
GCAGGAUAAGUGAGGAUAUACCUAUGGAUACAUAGGUAGAAGGCACAUGAGGAUCACCCAUGUUCCUUGCCUGC | 0.013 | 0.0427 |  | 
CUUUUGUGAGGAUAUUAUUAGUAAAUAAAUAAAAUUACUACUGAGAAGGCACAUGAGGAUCACCCAUGUUCCUC | 0.0243 | 0.108 |  | 
UUAUUAUAUGUAGGAUAUGCAUAUUAUUAUUAUGCAGAAGGACAUGAGGAUCACCCAUGUAUAUUAUUAUUAUAUAUUAUAUGU | 0.0412 | 0.0861 |  | 
UAUGGUAAAGUCAGGAUAUACGUGCAGUUUUCUGGGUAGAAGGGACAUGAGGAUCACCCAUGUAUGGUAGUGUU | 0.118 | 0.142 |  | 
UCCACUGCUGAGAAGGGAUACAUAUGGUUCUAGUCAGGAUAUCGAUACAGUGCAGCAUGAGGACAUGAGGAUCACCCAUGUAUU |  |  | 0.0256 | 0.0186
CUGAUGUCAGGAUAUCAGAAAAGGUGCAAGGACGCACCAAAUGAGAAGGGACAUGAGGAUCACCCAUGUAAAAC | 0.025 | 0.122 |  | 
AUAAUGUAAGGAUAUCAGUCGACUAGCCUCGGCUAGUCGACUGAGAAGGUACAUGAGGAUCACCCAUGUGGUUC | 1.13 | 0.484 |  | 
AGAAGACAUGAGGAUCACCCAUGUGCACGUGGAGGAGGAUAUGCUAGUAGAAGAUAGAAUGCAGAAGGCCUAAGAA |  |  | 0.088 | 0.0856
UAGGAGUACGUAGGAUAUGUAGGAUAUUCCUACAUGAGGAUCACCCAUGUUAGCAUGGAAGAAGGACAGAAGGACGUGCUCCUU |  |  | 1.09 | 0.0161
GGAGGAGGUGUAGGAUAUAUAGAGGAGGGAGGGAUAGAAGGACAUGAGGAUCACCCAUGUGAGGAGGAGGAGGGAGGGAGGAGG | 0.0135 | 0.0119 |  | 
UUUUUGUGAGGAUAUCAGUAGUAAAAAAAUAAAAUUACUACUGAGAAGGCACAUGAGGAUCACCCAUGUUCUUU | 0.0187 | 0.0585 |  | 
UGAAGGUAAGGAUAUACAUGAGGAUCACCCAUGUUGUCAUUUCUGUCUGGGCAGGCAUGUAGAAGGUACCUACA | 0.0264 | 0.0873 |  | 

Sequence | apparent Kd [1] [µM] | apparent Kd [2] [µM] | apparent Kd [3] [µM] | apparent Kd [4] [µM]
UCCUUGGUACAGAAGGACCGAGCUCAGUAGCAGGUAGGAUAUGUACAUGAGGAUCACCCAUGUCAGCGGUAAUUACCAGUUUUC | 0.0575 | 0.0242 |  | 
UCACGGGAUUGAGGAUAUAUAUUAAUUUUUACAAUAGAAGGCAAAUUUUUAGUUUUUUCACUUUACAUGAGGAUCACCCAUGUU | 0.0275 | 0.0255 |  | 
GUGGCCCAGGCACAGGAUAUGUUUCUCGUAACAUGAGGAUCACCCAUGUGCCUAUGAGAUUUUUUGCAGAAGGGUGCACGCCACG |  |  | 0.229 | 0.0181
UAUAUUUUUAUAGGAUAUGGAUAUGAUGCAUAUCCAGAAGGGUGAUUAUAAUAUAAUCUAUACAUGAGGAUCACCCAUGUUUAU |  |  | 0.242 | 0.072
AGUAACAGAGGAUAUACUAUUUUAUGUGUUUGUUAUUUUAAACAUGAGGAUCACCCAUGUAGAAGGCUGAAUGA | 0.0284 | 0.0291 |  | 
UCGUUUUUUGAGGAUAUGCGACGUUCCUUCGUCGUAGAAGGCGAUACAUGAGGAUCACCCAUGUUUAUGGGCAU | 0.108 | 0.138 |  | 
GGAGGACAUGAGGAUCACCCAUGUGGAUGAUCGCUAGGAUAUGCGUGCGGGAGGAGUGGUGCAGAAGGAGUGGGAU |  |  | 0.35 | 0.272
CCCGGCGAGUCGCUACGCCGAGAGCAGGAUAUUCCGCCGUGAUCUACAUGAGGAUCACCCAUGUGGAAGAAGGGCUACACAAAA | 0.0151 | 0.158 |  | 
CGCUACUACCAGAAGGACAUGAGGAUCACCCAUGUAGGAUAUGGGUUACACGUUCCUGUGUUUUGUUACUACGCUACGUAUGCG |  |  | 0.621 | 0.029
CGUAUACAUGAGGAUCACCCAUGUGAGGAUAUGCUUUAUUAUUAUUAUUAUUAUUGUUGCAGAAGGUACAUUGC | 0.0235 | 0.0182 |  | 
CCUCAGUAAGGAUAUCAGCUUAUAAAGUUGGUAAUGAGAGCUGAGAAGGUACAUGAGGAUCACCCAUGUUAGUU | 0.0215 | 0.0663 |  | 
UAUGUAUUCGUAGGAUAUCCGUCGCCACCGUGUGGAGAAGGACGAACAUGAGGAUCACCCAUGUAUCAUGGUGUAGACACUUUC | 0.126 | 0.183 |  | 
AAAAAACAUGAGGAUCACCCAUGUCUUUUGACAUGAGGAUAUGUACAGACUUCGGUCUGUACAGAAGGCAUGUCUU |  |  | 0.0414 | 0.0171
GCUGCAUAGGCAGGAUAUGCAACAAUGAGAUGAAAAUACAUCUCAUUGACAUGAGGAUCACCCAUGUAGAAGGGCCUGUGCAGU | 0.0163 | 0.0189 |  | 
CUCAGACAUGAGGAUCACCCAUGUCAGGAUAUCGUCUACCUGUGGAAACACAGGUAGACGAGAAGGGAUGUGUU | 0.0516 | 0.0441 |  | 
AGCUAGUGAGGAUAUACAAGAAUAUAAACGAACAUAAAGGGACAUGAGGAUCACCCAUGUAGAAGGCACUAGCA | 0.0376 | 0.243 |  | 
GCCCGAACCACAGGAUAUCCCAAUGUUUUACAGGGAGAAGGGUGAGAGUAUGACAUGAGGAUCACCCAUGUUGUUCGGGUGGAA |  |  | 0.709 | 0.227
GGAUUACAUGAGGAUCACCCAUGUAGAAGGCGCCUGGGAGACCAGCGCGAGGUAGAAGACCCGGGCGAGGAUAUACAGGAGGGC | 0.0255 | 0.0564 |  | 
